Active and inactive are the calls of the source. The rule behind the calls is not given here.
Assays:
[1] = Inhibition of bacterial MBP-fused NDM1 expressed in Escherichia coli BL21(DE3) ausing fluorocillin as substrate preincubated for 20 mins followed by substrate addition measured at 1 sec time interval for 25 mins by fluorescence assay; parameters: species or system Bacteria
How it was run: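 NDM-1 pre-incubated 20 min with inhibitor (final 100 μM to 1 nM) in 50 mM HEPES pH 7.0 with 2 mM CHAPS. Reaction started with fluorocillin (final 87 nM, below KM), NDM-1 final 25 pM. Fluorescence read at λex/em 495/525 nm, 10 reads over ~25 min.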

[2] = Inhibition of bacterial MBP-fused NDM1 expressed in Escherichia coli BL21(DE3) ausing chromacef as substrate preincubated for 20 mins followed by substrate addition measured after 0.3 mins; parameters: species or system Bacteria
How it was run: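 Preincubated 20 min, then 3 μM substrate (~3×KM) added. A442 followed ~0.3 min at 25 °C. Activity scaled to uninhibited (100%) and no-enzyme (0%) controls, fitted to a Hill-type equation.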

[3] = Inhibition of bacterial NDM1; parameters: species or system Bacteria
How it was run: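 Chromogenic NDM-1 assay: enzyme (3 nM) pre-incubated 20 min with ~20 inhibitor concentrations in 50 mM HEPES, 1% DMSO, pH 7.0. Chromacef substrate 3 μM (~3×KM). Absorbance at 442 nm followed ~0.3 min at 25 °C.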

[4] = target: Beta-lactamase VIM-2 (Pseudomonas aeruginosa) (UniProt Q9K2N0); assay: Inhibition of Pseudomonas aeruginosa VIM2 expressed in Escherichia coli BL21(DE3) at 50 uM using chromacef as substrate preincubated for 10 mins followed by substrate addition measured after 20 mins by HTS assay relative to control
How it was run: (§1)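 Colorimetric chromacef screen, final 50 mM HEPES, 2 mM CHAPS, pH 7.0. Substrate added at 3 μM (NDM-1, ~3×KM), 7.2 μM (IMP-1) or 16 μM (VIM-2). […] Percent inhibition calculated.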

[5] = target: Metallo-beta-lactamase type 2 (Serratia marcescens) (UniProt P52699); assay: Inhibition of Serratia marcescens IMP1 expressed in Escherichia coli BL21(DE3) at 50 uM using chromacef as substrate preincubated for 10 mins followed by substrate addition measured after 20 mins by HTS assay relative to control; how it was run: as §1
Chain of Metallo-beta-lactamase type 2 (Serratia marcescens) (P52699 19-246 limits assumed): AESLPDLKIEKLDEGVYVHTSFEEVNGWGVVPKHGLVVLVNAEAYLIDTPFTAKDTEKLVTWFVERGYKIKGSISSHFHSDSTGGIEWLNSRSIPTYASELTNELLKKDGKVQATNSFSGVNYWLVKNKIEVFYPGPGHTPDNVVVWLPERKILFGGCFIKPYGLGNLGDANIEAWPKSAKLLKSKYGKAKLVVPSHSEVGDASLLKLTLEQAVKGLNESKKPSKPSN

Bacteria [6] = assay: Inhibition of bacterial MBP-fused NDM1 expressed in Escherichia coli BL21(DE3) at 50 uM using chromacef as substrate preincubated for 10 mins followed by substrate addition measured after 20 mins by HTS assay relative to control; how it was run: as §1
Bacteria [7] = assay: Binding affinity to bacterial CoCoNDM-1 expressed in Escherichia coli BL21(DE3) assessed as metal stripping at 1 to 2 equiv after 30 mins by UV-Visible spectroscopic method
How it was run: (§2)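 Apo-NDM-1 at 300 μM in 50 mM HEPES, 150 mM NaCl, pH 6.8, loaded with 2 molar equiv CoCl2. […] Absorbance read 300–700 nm at 25 °C as difference spectra against buffer blank, normalized at 700 nm.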

Bacteria [8] = assay: Binding affinity to bacterial NDM-1 expressed in Escherichia coli BL21(DE3) assessed as intrinsic tryptophan fluorescence quenching up to 32 uM after 30 mins by luminescence spectrometric method relative to control
How it was run: (§3)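 NDM-1 at 2 μM final in 50 mM HEPES pH 7.5 mixed with compound at 4–32 μM, incubated 30 min. Emission scanned 300–400 nm with excitation at 280 nm. Relative tryptophan fluorescence read at 348 nm, with buffer set to 0% and inhibitor-free NDM-1 to 100%. Control run with 2 μM L-tryptophan in place of enzyme.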

Bacteria [9] = assay: Binding affinity to bacterial NDM-1 expressed in Escherichia coli BL21(DE3) assessed as Zn2+ stripping up to 128 uM after 30 mins by equilibrium dialysis method
How it was run: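 NDM-1 (8 μM final) in 50 mM HEPES pH 7.5 mixed with compound at 0–128 μM for 30 min. Then dialyzed 4 h against metal-free 50 mM HEPES pH 7.5. Residual Zn(II) measured by ICP-AES at 213.856 nm.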

[10] = Fluorescence quenching activity assessed as reduction in tryptophan fluorescence up to 32 uM after 30 mins by luminescence spectrometric method
How it was run: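 NDM-1 (2 μM final) in 50 mM HEPES pH 7.5 with compound at 4–32 μM for 30 min. Excitation 280 nm, emission scanned 300–400 nm, intensity taken at 348 nm. Scaled with buffer as 0% and inhibitor-free enzyme as 100%. Free L-tryptophan (2 μM) run as control.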

Bacteria [11] = assay: Binding affinity to bacterial CoCoNDM-1 expressed in Escherichia coli BL21(DE3) assessed as metal stripping at 1 to 2 equiv by 1H NMR spectroscopic method
How it was run: (§4)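 Apo-NDM-1 concentrated to ~1 mM and loaded with 2 equiv CoCl2. Samples in 50 mM HEPES, 150 mM NaCl, 10% D2O, pH 6.8. Compounds from 50–100 mM DMSO stocks titrated in ~5 μL aliquots. 1H spectra recorded at 292 K, 300.16 MHz.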

Bacteria [12] = assay: Binding affinity to bacterial CoCoNDM-1 expressed in Escherichia coli BL21(DE3) assessed as CoCoNDM-1-compound ternary complex formation at 1 equiv by 1H […] spectroscopic method
Beta-lactamase VIM-2 = Beta-lactamase VIM-2 (Pseudomonas aeruginosa, UniProt Q9K2N0); assay: Inhibition of Pseudomonas aeruginosa VIM2 expressed in Escherichia coli BL21(DE3) using fluorocillin as substrate preincubated for 10 mins followed by substrate addition measured after 20 mins by HTS assay
[13] = Metal chelating activity assessed as Co2+-compound complex formation at 1 equiv by 1H NMR spectroscopic method; type: functional
How it was run: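 Apo-NDM-1 concentrated to ~1 mM and given 2 equivalents of CoCl2, in 50 mM HEPES, 150 mM NaCl, 10% D2O, pH 6.8. Compounds, from DMSO stocks of 50–100 mM, titrated in. 1H NMR spectra recorded at 292 K at 300.16 MHz.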

Bacteria [14] = assay: Inhibition of bacterial MBP-fused NDM1 expressed in Escherichia coli BL21(DE3) ausing fluorocillin as substrate preincubated for 20 mins followed by substrate addition measured at 1 sec time interval for 25 mins in presence of ZnSO4 by fluorescence assay
Bacteria [15] = assay: Binding affinity to bacterial CoCoNDM-1 expressed in Escherichia coli BL21(DE3) assessed as CoCoNDM-1-compound ternary complex formation at 1 to 2 equiv after 30 mins by UV-Visible spectroscopic method; how it was run: as §2
Bacteria [16] = assay: Binding affinity to bacterial NDM-1 expressed in Escherichia coli BL21(DE3) assessed as increase in intrinsic tryptophan fluorescence up to 32 uM after 30 mins by luminescence spectrometric method relative to control; how it was run: as §3
Bacteria [17] = assay: Binding affinity to bacterial CoCoNDM-1 expressed in Escherichia coli BL21(DE3) assessed as CoCoNDM-1-compound ternary complex formation at 3 to 5 equiv by 1H NMR spectroscopic method; how it was run: as §4

## O=C(O)c1cc(-c2ccc(O)cc2)cc(C(=O)O)n1
[1]
  IC50: 0.39 µM
[2]
  IC50: 0.66 µM

## N[C@@H](CN[C@@H](CN[C@@H](CC(=O)O)C(=O)O)C(=O)O)C(=O)O
[3]
  IC50: 4 µM

## Nc1ccc(-c2cc(C(=O)O)nc(C(=O)O)c2)cc1
[1]
  IC50: 0.54 µM
[2]
  IC50: 1.03 µM

## c1cnc2c(c1)ccc1cccnc12
[4]
  inhibition: > 60%
[5]
  inhibition: > 60%
Bacteria [6]
  inhibition: > 60%

## O=C(O)c1cccc(-c2cc(C(=O)O)nc(C(=O)O)c2)c1
[1]
  IC50: 0.2 µM
[2]
  IC50: 0.89 µM

## O=C(O)c1cc(-c2cccc(O)c2)cc(C(=O)O)n1
[1]
  IC50: 0.43 µM
[2]
  IC50: 0.6 µM

## NCCNCc1ccc(C(=O)N[C@H]2Cc3cccc(C(=O)O)c3O[B-]2(O)O)cc1
[3]
  IC50: 0.004 µM

## COc1ccccc1-c1cc(C(=O)O)nc(C(=O)O)c1
[1]
  IC50: 0.5 µM
[2]
  IC50: 0.5 µM

## O=C(O)CN(CCN(CC(=O)O)CC(=O)O)CC(=O)O
Bacteria [7]
  Activity: Active
Bacteria [8]
  Activity: < 10%
Bacteria [9]
  Activity: Active
[10]
  Activity: inactive
Bacteria [11]
  Activity: Active

## O=C(O)c1cccc(C(=O)NCc2nccs2)n1
[2]
  IC50: 24 µM

## CC(C)CNC(=O)c1cccc(C(=O)O)n1
[2]
  IC50: > 50 µM

## O=C(O)c1cc(NCc2ccco2)cc(C(=O)O)n1
[2]
  IC50: 4.9 µM

## O=C(O)c1cccc(C(=O)O)n1 [DIPICOLINIC ACID]
Bacteria [7]
  Activity: Active
[4]
  inhibition: > 60%
Bacteria [8]
  Activity: 20%
Bacteria [9]
  Activity: Active
Bacteria [12]
  Activity: Active
[5]
  inhibition: > 60%
Beta-lactamase VIM-2
  IC50: 1.66 µM
[13]
  Activity: Active
Bacteria [14]
  inhibition: inactive
[1]
  IC50: 0.41 µM
Bacteria [6]
  inhibition: > 60%
Bacteria [11]
  Activity: Active
[2]
  IC50: 0.52 µM

## COc1ccc(NC(=O)c2cccc(C(=O)O)n2)cc1
[2]
  IC50: > 50 µM

## CN(C)c1cccc(-c2cc(C(=O)O)nc(C(=O)O)c2)c1
[1]
  IC50: 0.43 µM
[2]
  IC50: 0.82 µM

## CC(C)[C@@H](NC(=O)c1cccc(C(=O)O)n1)C(=O)O
[2]
  IC50: 22 µM

## O=C(O)c1cccc(C(=O)Nc2ccccc2)n1
[2]
  IC50: > 50 µM

## O=C(O)c1cccc(C(=O)NCc2ccco2)n1
[2]
  IC50: > 50 µM

## Oc1ccc[nH]c1=S
[4]
  inhibition: > 60%
[5]
  inhibition: > 60%
Bacteria [6]
  inhibition: > 60%

## C[C@H](CS)C(=O)N1CCC[C@H]1C(=O)O
Bacteria [15]
  Activity: Active
Bacteria [9]
  Activity: inactive
Bacteria [16]
  Activity: 10%
Bacteria [12]
  Activity: Active
[10]
  Activity: inactive
Bacteria [17]
  Activity: Active

## O=C(O)c1cccc(C(=O)NC2CCCC2)n1
[2]
  IC50: > 50 µM

## O=C(O)c1cccc(C(=O)NCCc2ccccc2)n1
[2]
  IC50: > 50 µM

## COc1ccc(Nc2cc(C(=O)O)nc(C(=O)O)c2)cc1
[2]
  IC50: 4.5 µM

## O=C(O)c1cccc(C(=O)NC2CCCCC2)n1
[2]
  IC50: > 50 µM

## O=C(O)c1cc(NCCc2ccccc2)cc(C(=O)O)n1
[2]
  IC50: 9.1 µM

## CC(=O)Nc1cccc(-c2cc(C(=O)O)nc(C(=O)O)c2)c1
[1]
  IC50: 0.93 µM
[2]
  IC50: 0.99 µM

## O=C(Nc1cccc(-c2cc(C(=O)O)nc(C(=O)O)c2)c1)c1ccccc1
[1]
  IC50: 0.13 µM
[2]
  IC50: 0.86 µM

## CN(C)c1ccc(-c2cc(C(=O)O)nc(C(=O)O)c2)cc1
[1]
  IC50: 0.19 µM
[2]
  IC50: 0.57 µM

## O=C(O)c1ccc2cccc(O)c2n1
[4]
  inhibition: > 60%
[5]
  inhibition: > 60%
Bacteria [6]
  inhibition: > 60%

## O=C(O)c1cccc(C(=O)N2CCCCC2)n1
[2]
  IC50: > 50 µM

## O=C(O)c1cccc(C(=O)NCCc2cccs2)n1
[2]
  IC50: > 50 µM

## O=C(Cc1ccccc1)Nc1cccc(-c2cc(C(=O)O)nc(C(=O)O)c2)c1
[1]
  IC50: 0.59 µM
[2]
  IC50: 0.86 µM

## COc1ccc(CNC(=O)c2cccc(C(=O)O)n2)cc1
[2]
  IC50: > 50 µM

## O=C(O)c1cc(Cl)cc(C(=O)O)n1
[2]
  IC50: 5 µM

## O=C(O)c1cc(Nc2ccccc2)cc(C(=O)O)n1
[2]
  IC50: 3.4 µM

## O=C(O)c1cc(-c2ccccc2O)cc(C(=O)O)n1
[1]
  IC50: 0.13 µM
[2]
  IC50: 0.52 µM

## COc1ccc(-c2cc(C(=O)O)nc(C(=O)O)c2)cc1
[1]
  IC50: 0.38 µM
[2]
  IC50: 0.43 µM

## O=C(O)c1cc(NCc2ccc3c(c2)OCO3)cc(C(=O)O)n1
[2]
  IC50: 5.8 µM

## CN(C)c1cc(C(=O)O)nc(C(=O)O)c1
[2]
  IC50: 13.6 µM

## O=C(O)c1cccc(C(=O)NCc2ccccc2)n1
[2]
  IC50: > 50 µM

## O=C(O)c1cccc(C(=O)NCc2ccc3c(c2)OCO3)n1
[2]
  IC50: > 50 µM

## COc1cccc(-c2cc(C(=O)O)nc(C(=O)O)c2)c1
[1]
  IC50: 1.07 µM
[2]
  IC50: 0.8 µM

## O=C(O)c1cccc(C(=O)NCC2CCCO2)n1 (stereo unspecified)
[2]
  IC50: > 50 µM

## CC(C)NC(=O)c1cccc(C(=O)O)n1
[2]
  IC50: > 50 µM

## c1ccc(C2=NCCS2)nc1
[4]
  inhibition: > 60%
[5]
  inhibition: > 60%
Bacteria [6]
  inhibition: > 60%

## O=C(O)c1cccc(C(=O)NCc2cccs2)n1
[2]
  IC50: > 50 µM

## O=C(O)c1cc(-c2ccccc2)cc(C(=O)O)n1
[2]
  IC50: 0.99 µM

## COc1ccc(CNc2cc(C(=O)O)nc(C(=O)O)c2)cc1
[2]
  IC50: 7.2 µM

## Oc1c(I)cc(Cl)c2cccnc12
[4]
  inhibition: > 60%
[5]
  inhibition: > 60%
Bacteria [6]
  inhibition: > 60%

## O=C(O)c1cc(NCc2ccccc2)cc(C(=O)O)n1
[2]
  IC50: 8.4 µM

## O=C(O)CNC(=O)c1cccc(C(=O)O)n1
[2]
  IC50: 49 µM

## O=C(O)c1cc(NCc2cccs2)cc(C(=O)O)n1
[2]
  IC50: 5.2 µM

Reference: ChEMBL document CHEMBL4017500 (J Med Chem, 2017)
